From PubChem
Hits are enriched below; roughly 2.3% of the tested compounds scored in any of these assays.
TRPC4 potent – allosteric potentiators of mouse TRPC4 channel | HEK293 TRPC4beta/mu-opioid, DAMGO EC20, Fluo-4 Ca2+ flux; active compounds read high | B-score at 10 µM | 0.42% of 310,000 active;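 active = B-score of calcium response area above 5 SD of library B-scores, with initial fluorescence ratio within 5 SD of library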
Target sequence (Q9QUQ5 whole entry, looked up): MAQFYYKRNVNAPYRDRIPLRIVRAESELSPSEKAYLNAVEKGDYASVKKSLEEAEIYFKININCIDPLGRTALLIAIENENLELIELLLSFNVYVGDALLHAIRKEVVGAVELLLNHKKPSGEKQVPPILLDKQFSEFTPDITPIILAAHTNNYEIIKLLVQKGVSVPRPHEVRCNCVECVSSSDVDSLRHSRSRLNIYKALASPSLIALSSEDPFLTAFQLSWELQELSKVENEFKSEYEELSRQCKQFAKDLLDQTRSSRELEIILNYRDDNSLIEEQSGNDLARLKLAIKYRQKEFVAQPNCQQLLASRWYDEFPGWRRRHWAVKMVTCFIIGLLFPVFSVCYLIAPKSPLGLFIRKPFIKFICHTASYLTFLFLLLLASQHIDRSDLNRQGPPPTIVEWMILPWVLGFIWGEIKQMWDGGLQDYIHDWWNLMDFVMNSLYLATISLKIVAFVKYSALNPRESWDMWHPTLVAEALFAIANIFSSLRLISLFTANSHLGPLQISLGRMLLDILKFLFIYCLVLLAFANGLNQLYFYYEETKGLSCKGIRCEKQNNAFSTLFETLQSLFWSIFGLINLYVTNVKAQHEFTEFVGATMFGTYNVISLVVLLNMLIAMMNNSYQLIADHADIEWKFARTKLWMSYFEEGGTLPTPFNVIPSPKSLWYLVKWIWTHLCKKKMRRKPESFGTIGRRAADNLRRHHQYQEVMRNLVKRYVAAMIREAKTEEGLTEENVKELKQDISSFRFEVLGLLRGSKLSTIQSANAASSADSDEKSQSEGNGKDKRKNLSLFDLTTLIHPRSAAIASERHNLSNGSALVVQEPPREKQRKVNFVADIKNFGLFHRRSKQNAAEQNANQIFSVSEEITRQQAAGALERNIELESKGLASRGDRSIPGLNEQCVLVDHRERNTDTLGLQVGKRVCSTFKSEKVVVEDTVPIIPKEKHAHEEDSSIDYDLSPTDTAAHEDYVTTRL
TRPC6 act – activators of mouse TRPC6 channel; Q61143; HEK293-TRPC6 membrane potential dye fluorescence; active compounds read high; B-score at 10 µM; 0.13% of 310,000 active; AID 2550;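 active = B-score of the integrated fluorescence ratio above library mean plus 3 SD, and starting fluorescence ratio within library mean plus 5 SD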;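 note: higher score means more depolarization so channel activation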
TRPC4 agonist – activators of mouse TRPC4 channel | 0.49% of 310,000 active | HEK293 TRPC4beta/mu-opioid, Fluo4 calcium fluorescence; active compounds read high | B-score at 10 µM | Q9QUQ5 | AID 2237;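 active = B-score above 5 SD of library B-scores, and initial fluorescence ratio not above library mean plus 5 SD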;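 note: positive B-score marks a calcium rise read as TRPC4 activation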
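Material: TRPC4beta and mu-opioid receptor HEK293 stable cells | Incubation: 45 min room-temperature Fluo4 loading, 110 s read | Detection: Kinetic Fluo4 calcium fluorescence | Measure: Integrated baseline-normalised fluorescence ratio, converted to per-well B score | Benchmarks: Low control buffer alone, high control maximal DAMGO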
TRPC4 inh – blocks the mouse TRPC4 cation channel. Q9QUQ5. HEK293 TRPC4beta/mu-opioid, DAMGO-evoked Fluo4 calcium flux; active compounds read low. B-score at 10 µM. 0.39% of 300,000 active. AID 2247;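 active = B-score over 3 SD under the library average, no early fluorescence shift, positive overall ratio signal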
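Assay system: HEK293 cells with stable TRPC4beta plus mu-opioid receptor expression; Probe or stimulus: DAMGO in two steps, submaximal then maximal; Dosing: single-point compound dosing; Measured by: Fluo4 calcium-dye fluorescence, kinetic read; Read-out basis: B score from integrated Fluo4 fluorescence ratio.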
TRPC6 inhibitor – inhibitors of mouse TRPC6 channel. HEK293-TRPC6, membrane potential dye, ACh-evoked depolarization; active compounds read low. B-score at 10 µM. 1.1% of 310,000 active. AID 2553;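 active = B-score under library mean minus 3 SD, initial fluorescence not abnormally high, positive integrated signal ratio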;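 note: B-score derived from integrated fluorescence ratio over the kinetic read; more negative B-score means stronger inhibition of depolarization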
Each line names hits and unclear results; the compound was inactive in the other large screens.

O=S(=O)(Nc1ncccn1)c1ccc(NS(=O)(=O)c2cc(Cl)ccc2Cl)cc1	none
CCN(CC)CCCNC(=O)c1cc2c(-c3ccc(Cl)cc3)nn(C)c2s1	TRPC4 potent 16, TRPC4 agonist 72
CN(C)CCCOC(=O)c1ccc(Cl)cc1Cl	TRPC4 potent 27
Cc1ccc(-n2c(-c3ccccc3)c[n+]3c2CCc2ccccc2-3)c(C)c1	TRPC6 inhibitor -5.5
CC(=O)NC(=S)NNC(=O)CCc1ccccc1	none
CN1CCN(c2ccccc2NC(=O)c2cccc([N+](=O)[O-])c2)CC1	none
NS(=O)(=O)c1ccc(CCNCc2ccccc2OCc2ccc(F)cc2)cc1	TRPC4 inh -6
CCCCn1c2ccccc2c2nnc(SCCN3CCCCC3)nc21	TRPC4 inh -7
CCOC(=O)Cc1csc(NC(=O)CCCCCN2C(=O)c3ccccc3C2=O)n1	none
COC(=O)c1c(NC(=O)C(C)(C)C)sc2c1CCN(Cc1ccccc1)C2	none
COCCn1c(SCC(=O)NCCc2ccccc2)nc2c([nH]c3ccccc32)c1=O	none
CC(C)c1nnc(NC(=O)CCC(=O)N2CCN(Cc3ccccc3)CC2)s1	TRPC4 potent 12
Cc1cccc(C(=O)NNC(=O)C2CC2)c1	none
Cc1ccccc1OCCNc1cc(N2CCNCC2)ccc1[N+](=O)[O-]	TRPC4 potent 14, TRPC6 inhibitor -7.9
O=C1CC(O)(C(F)F)Oc2ccc3ccccc3c21 (stereo not given)	none
Cc1ccccc1NC(=O)Nc1nnc(Cc2ccc([N+](=O)[O-])cc2)s1	none
O=C(O)CCC1c2cc3c4cc2OC2Oc5cc6c(cc51)C(CCC(=O)O)c1cc5c7cc1OC(O6)c1cc6cc(c1)Oc1cc(cc(C(=O)O)c1)Oc1cc8cc(c1)C(Oc1cc(c(cc1C5CCC(=O)O)C3CCC(=O)O)OC(O4)c1cc(cc(c1)Oc1cc(cc(C(=O)O)c1)O8)Oc1cc(cc(C(=O)O)c1)Oc1cc(cc2c1)Oc1cc(cc(C(=O)O)c1)O6)O7 (stereo not given)	TRPC6 act 186, TRPC4 agonist 43
CCN1CCN(c2ncc(C(=O)Nc3cc(Cl)ccc3OC)c3ccccc23)CC1	TRPC4 potent 12
CC(C)(CO)NCC(O)COc1ccc2c(c1)CCC2 (stereo not given)	none
CN(C(=O)COC(=O)c1nc(Cl)ccc1Cl)c1ccccc1	none
COC(=O)c1sccc1NC(=O)C1CCCCC1C(=O)O (stereo not given)	none
CCCCC(=O)Nc1cccc2c1C(=O)N(c1ccccc1)C2=O	TRPC4 potent 24
COc1ccc(NC(=O)NNC(=O)COc2ccc3cc(Br)ccc3c2)c(OC)c1	none
Cc1ccc(N2CCN(S(=O)(=O)c3ccc4c(c3)NC(=O)C(C)C(=O)N4)CC2C)cc1 (stereo not given)	none
Nc1n[nH]c(N)c1N=Nc1ccc(Cl)cc1Cl	none
CN(CC(=O)Nc1c(Cl)cccc1Cl)C(=O)CC1Sc2ccccc2NC1=O (stereo not given)	TRPC4 inh -6
Cc1ccn2cc(CCNC(=O)CC(C)(C)C)nc2c1	none
Cc1ccccc1NC(=S)NCC(c1cccnc1)N(C)C (stereo not given)	TRPC4 agonist 136
CC1(C)CC(=O)c2c(O)cc(O)cc2O1	none
COc1cc(NC(=O)C(C)Oc2ccccc2)ccc1NC(=O)COc1ccccc1 (stereo not given)	none
C=CCc1cc(OC)ccc1OCCCCn1cncn1	none
Cc1cc(Cl)c(OCCCN(C)C)c(Br)c1	none
COc1ccccc1CCC(=O)OCC(=O)Nc1cc(C)nn1-c1ccccc1	none
CCN1CCN(c2ccc(S(=O)(=O)N3CCOCC3)cc2NC(=O)c2ccc(Cl)s2)CC1	none
Fc1ccc(-n2cc(-c3ccccc3)c3c(N4CCOCC4)ncnc32)cc1	TRPC4 potent 15
COC(=O)c1ccc(N2CCN(C)CC2)c(NC(=O)c2cccs2)c1	TRPC4 agonist 142
CCOC(=O)C(N)CSC1CC(=O)N(CCc2ccccc2)C1=O (stereo not given)	none
CCCOc1ccc(Br)cc1/C=N/O	TRPC4 inh -6
Nc1nc(OCC2CCCCC2)c2[nH]cnc2n1	none
COc1ccc(CN(C)CCc2ccccn2)cc1OC	none
COc1cc(OC)c(OC)cc1CN1CCSCC1	none
COc1ccc(OC)c(S(=O)(=O)N2CCC(C(=O)NC3CC3)CC2)c1	none
COCc1cc(CNC(=O)C2CCC(=O)N(Cc3ccccc3F)C2)[nH]n1 (stereo not given)	none
COc1ccc(C(=O)N2CCN(c3c(C)cccc3C)CC2)cc1OC	TRPC4 potent 17
Clc1ccc(CN2C3=NCCCN3c3ccccc32)cc1Cl	TRPC4 inh -6
CCOC(=O)C(C)Sc1nc2c(c(=O)[nH]c(=O)n2C)n1Cc1ccc(Cl)cc1 (stereo not given)	TRPC4 inh -6
CCOc1ccc2ccccc2c1CNCCc1ccc(S(N)(=O)=O)cc1	TRPC4 inh -6
Cc1cc(C)cc(N(CC(=O)Nc2ccc(C)cc2Cl)S(=O)(=O)c2c(C)[nH]c(=O)[nH]c2=O)c1	TRPC4 potent 22
O=C(Nc1ccc(C(=O)N2CCCC2)cc1)c1ccc(F)cc1Cl	none
CCOc1cc(CNCc2cccs2)ccc1OCC(=O)NC(C)(C)C	TRPC4 inh -6
Cc1csc2c(N3CCN(C(=S)Nc4ccc(C(F)(F)F)cc4)CC3)ncnc12	TRPC4 agonist 145
COc1ccc(CC2(CO)COc3ccccc3C2=O)cc1 (stereo not given)	none
CCOC(=O)C1(Cc2cccc(F)c2)CCN(Cc2cnn(CC)c2C)CC1	TRPC4 agonist 143
CC(C)C(=O)NC(C)C(c1cccs1)N1CCN(c2ccccc2)CC1 (stereo not given)	TRPC4 agonist 53
Cc1onc(-c2c(Cl)cccc2Cl)c1NC(=O)NN(C)C	none
CN(c1ccccc1C(=O)Nc1cccc(Br)c1)S(=O)(=O)c1ccccc1	none
O=C(NCc1ccccc1Cl)c1cnc2ccccc2n1	TRPC4 potent 56
CCOC(=O)C1(Cc2cccc(OC)c2)CCN(Cc2ccc(OC)c(O)c2)CC1	TRPC4 inh -8
COc1ccccc1C(=O)NNC1=C(C(=O)C(F)(F)F)CCC1	TRPC4 agonist 93
Cn1c(Cc2cccs2)nnc1SCC(=O)Nc1ccc(F)cc1F	none
CC(=O)C1=C(c2ccc(Br)cc2)C(=O)c2ccccc2C1=O	TRPC4 potent 35
CC(C)Cc1nc(N2CCN(C(=O)c3ccccc3)CC2)c(C#N)c2c1CCC2	TRPC4 potent 13
COCCn1c(SCC(=O)NCCc2ccc(OC)c(OC)c2)nc2c([nH]c3ccccc32)c1=O	TRPC4 potent 11
O=C(CN1C(=O)C2CCCCC2C1=O)N1CCN(c2ncccn2)CC1 (stereo not given)	none
O=C(CC1C(=O)NCCN1Cc1cccc(Oc2ccccc2)c1)NCCc1ccccn1 (stereo not given)	TRPC4 agonist 115
